Only some compounds are listed: those with a hit (about 1.9% of all), similar ones and a draw of the others.
PP5 primary: inhibitors of human protein phosphatase 5 (PP5); P53041; purified PP5c, OMFP substrate fluorescence; inhibition, % at 6.7 µM; hit rate 0.18% among 320,000;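 active = inhibition above the campaign's mean inhibition across all tested compounds plus 3 SD, cut at about 9.5% in these data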;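 also: 0% = DMSO only and 100% = 100 µM cantharidin control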
STEP block: STEP (human) phosphatase inhibition. P54829. recombinant STEP, OMFP fluorogenic substrate, fluorescence. inhibition, % at 20 µM. hit rate 0.25% among 360,000. AID 588621;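 active = inhibition at 20 µM, scaled per plate between control wells, above about 37%, limit read from the data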;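 also: 0% = DMSO with enzyme and substrate and 100% = substrate only without enzyme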
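Material: STEP (striatal-enriched tyrosine phosphatase) enzyme, cell-free; Compound dosing: 20 µM single dose in 1% DMSO; Technique: fluorescence read at 480 nm ex / 540 nm em; Times: reaction 20 min, ambient temperature; Medium: 50 mM Bis-Tris pH 6.0 with 2.5 mM DTT and 0.005% Tween 20; Also added: OMFP at 25 µM.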
LMPTP block: LMPTP (human) inhibition. P24666. recombinant LMPTP-A, OMFP fluorogenic substrate, fluorescence intensity. inhibition, % at 20 µM. hit rate 0.22% among 360,000;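 active = compounds that cut the enzyme signal by at least half of the control window in the single-dose screen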;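 also: plate controls were DMSO wells with enzyme plus substrate for no effect and substrate without enzyme for full effect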
Target sequence (P24666 whole entry, looked up): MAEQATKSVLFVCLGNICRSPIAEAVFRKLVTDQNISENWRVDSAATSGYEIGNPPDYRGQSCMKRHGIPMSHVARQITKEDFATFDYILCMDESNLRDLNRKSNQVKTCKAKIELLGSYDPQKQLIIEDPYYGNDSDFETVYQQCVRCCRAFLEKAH
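test system = LMPTP-A | amount = 0.625 nM LMPTP-A final | reagent = fluorogenic phosphatase substrate OMFP at 400 µM final | incubation = 50 min at room temperature | benchmarks = no-enzyme low control, uninhibited high control | medium = Bis-Tris pH 6.0, DTT, detergent | signal = fluorescence intensity of OMFP turnover product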
PP1 inh: PP1-alpha (human) inhibition in PP5 counter-screen | P62136 | purified PP1alpha, OMFP fluorescence | inhibition, % at 6.7 µM | hit rate 0.9% among 320,000 | AID 2235;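 active = inhibition above the mean inhibition of all tested compounds plus 3 SD, computed separately for each screening campaign, cut at about 15% in these data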
Target sequence (P62136 whole entry, looked up): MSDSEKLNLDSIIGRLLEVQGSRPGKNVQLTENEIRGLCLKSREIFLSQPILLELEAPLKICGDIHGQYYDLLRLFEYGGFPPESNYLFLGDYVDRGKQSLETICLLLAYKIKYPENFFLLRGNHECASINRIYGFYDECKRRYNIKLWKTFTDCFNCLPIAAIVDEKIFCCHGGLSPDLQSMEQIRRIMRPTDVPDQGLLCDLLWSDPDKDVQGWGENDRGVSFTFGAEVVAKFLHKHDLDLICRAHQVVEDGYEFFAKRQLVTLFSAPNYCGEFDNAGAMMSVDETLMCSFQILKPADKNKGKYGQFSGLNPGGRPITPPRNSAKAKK
Scp-1 inhibitor: inhibitors of human Scp-1 phosphatase; Q9GZU7; Recombinant Scp1, phosphopeptide, malachite green phosphate absorbance; inhibition, % at 20 µM; hit rate 0.88% among 340,000;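 active = inhibition above about 50% at 20 µM, limit read from the data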;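 also: plate controls were DMSO wells with enzyme for no effect and wells lacking enzyme for full effect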
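Incubation: 45 min enzyme reaction at room temperature / System: truncated SCP-1 phosphatase (76-261aa) / Reagent: Phospho 17-mer peptide substrate / Buffer or medium: Acidic Tris acetate buffer with magnesium and detergent / Signal: absorbance at 630 nm / Doses: one concentration, 20 µM, with 1.0% DMSO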
* = called active by the depositor; . = no result given.

SMILES	PP5 primary	STEP block	LMPTP block	PP1 inh	Scp-1 inhibitor
O=C(/C=C/c1cc[n+](CC(=O)c2ccc3cccc4c3c2CC4)cc1)c1ccc2cccc3c2c1CC3	12*	19	54*	46*	17
Cc1ccc(/C=N/n2c(=O)c(C(C)(C)C)nn3cnnc23)cc1	2	0	-2	4	1
Oc1c(Br)cc(Br)cc1C=Nc1ccc2[nH]ncc2c1	2	-2	1	90*	-13
COc1ccc(NC(=O)c2noc3c2CCC3)cc1	-2	7	7	-5	83*
COC(=O)Cn1cnc2c1c(=O)n(C)c(=O)n2C	0	1	0	-2	-2
O=C1NC(=S)S/C1=C\c1coc2ccc(O)cc2c1=O	1	68*	3	8	4
CC1CCCC/C1=N\NC(=S)NCCc1ccccc1 (stereo not drawn)	1	-1	0	2	-1
COCc1nnc(NC(=O)c2ccc(S(=O)(=O)N(CC(C)C)CC(C)C)cc2)o1	2	2	0	10	-9
O=C(COC(=O)c1ccccc1Cc1ccccc1)Nc1ccc(SC(F)F)cc1	5	-1	4	16*	-19
CSc1ccccc1NC(=O)c1cc(-c2cccnc2)nc2ccc(Br)cc12	5	7	4	17*	4
COCCNc1nc(NCc2ccc(C(C)C)cc2)c2sccc2n1	.	2	51*	.	.
C#CCOCCOCCOCCNc1nc(N2CCN(C(=O)CCCCCCCCCCNC(=O)[C@H]([C@@H](C)CC)n3cc(CCCCCN)nn3)CC2)nc(N2CCN(C(=O)CCCCCCCCCCNC(=O)[C@@H]([C@H](C)CC)n3cc(CCCCCN)nn3)CC2)n1	3	.	.	64*	.
COc1ccc(-n2cnc3cc(NS(=O)(=O)c4ccc(C)cc4)ccc32)cc1	12*	-2	4	0	.
COc1cccc(NC(=O)C2CCN(Cc3cnn(-c4ccccc4)c3-n3cccc3)CC2)c1	2	0	1	3	0
CCC[C@H](CN[C@@H](CNC)[C@H](C)CC)NCCc1cc(C(F)(F)F)cc(C(F)(F)F)c1	2	1	-21	6	-3
Cc1c(N)cc(C(=O)N2CCOCC2)cc1[N+](=O)[O-]	1	-2	-3	-2	-6
Cn1c(SCC(=O)Nc2ccc3nc(SCC(=O)N4CCCC4)sc3c2)nnc1-c1ccc(N)cc1	.	6	31	.	65*
COc1cccc(N=C2NC(=O)/C(=C/c3cc([N+](=O)[O-])ccc3O)S2)c1	-1	50*	88*	8	44
CCCc1nc2ccc(NC(=O)c3cccs3)cc2c(=O)n1Cc1ccccc1Cl	3	1	3	2	0
O=C(CN1CCN(c2nc(-c3ccc(Cl)cc3)cs2)CC1)NCc1ccco1	6	7	6	16*	3
Cc1ccccc1OCc1nnc(SCC(=O)Nc2ccc3nc(SCC(=O)Nc4ccccc4)sc3c2)n1C	0	0	1	17*	-1
CCNC(=O)CSc1nc2ccccc2c(=O)n1-c1cccc(OC)c1	-1	-3	0	-4	1
CCN(CC)C(=O)CSc1nc2ccccc2c(=O)n1-c1cccc(OC)c1	-2	-1	-1	-1	-2
O=C(CCN1C(=O)/C(=C/c2ccco2)SC1=S)Nc1ccc(C(=O)O)c(O)c1	3	48*	22	2	65*
Cc1sc2ncn(CC(=O)NCc3ccco3)c(=O)c2c1-c1ccc(F)cc1	2	4	-1	-2	-1
SMILES	PP5 primary	STEP block	LMPTP block	PP1 inh	Scp-1 inhibitor
Cc1cc(N2C(=O)C(=O)/C(=C(/O)c3ccc(F)cc3)C2c2cccc(Br)c2)no1 (stereo not drawn)	-1	3	-1	16*	-9
Cc1cc(C2=NNC(=NCCc3ccccc3)SC2)c(C)n1-c1c(C)n(C)n(-c2ccccc2)c1=O	0	1	10	19*	9
COc1cc(/C=C/C(=O)OCC(=O)Nc2nnc(-c3ccccc3)o2)cc(OC)c1OC	0	1	-1	7	-10
C/C(N)=C(/C#N)C(=O)CSc1nnc(Nc2c(C)cccc2C)s1	0	1	10	2	70*
COc1cc(CNCCc2ccc(S(N)(=O)=O)cc2)ccc1OCc1ccc(Cl)cc1	1	3	0	7	22
COc1cccc2c(N/N=C/c3ccc(O)c(O)c3)cc(C)nc12	2	-3	-1	0	0
O=C1C(=O)N(C/C=C/c2ccccc2)c2ccccc21	0	1	1	17*	-4
O=C(Cc1cccs1)N/N=C/C=C/c1ccco1	2	1	12	1	46
O=C(O)c1ccc(N2Cc3ccccc3C2)cc1O	4	4	-1	3	71*
Cc1ccc(NC(=O)c2ccccc2OCC(=O)c2ccc(F)cc2)cc1	0	-5	-1	2	-8
O=c1c2ccccc2[nH]c2ccc(O)cc12	2	8	7	2	61*
CC1CCCCN1CCNC(=O)CCc1nnc2n(Cc3ccccc3)c(=O)c3ccccc3n12 (stereo not drawn)	-2	2	0	-4	-12
Cc1cccc(N(CC(=O)NC2CCCC2)C(=O)c2c(C)noc2C)c1	2	4	0	-3	-2
CSc1nc2ccc(NS(=O)(=O)c3ccc4c(c3)OCCO4)cc2s1	2	-6	1	1	-9
O=C(O)C1Nc2c(C(=O)N3CCOCC3)cccc2C2C=CCC12 (stereo not drawn)	0	10	-2	0	51*
COc1cc2ccccc2cc1C(=O)Nc1ccc(Cc2ccncc2)cc1	6	6	8	16*	3
O=C(NCc1cccs1)c1nc2c(nnn2Cc2ccccc2Cl)c(=O)[nH]1	2	2	1	21*	-4
CC(C)(C)c1ccc(OCCCC(=O)Nc2ccc(S(N)(=O)=O)cc2)cc1	4	2	1	-1	-5
Cc1nc2ccccn2c1-c1ccnc(SCc2ccc(Cl)cc2)n1	4	2	1	-1	-1
O=C(Nc1ccccc1)c1ccc(Cn2cc(C(F)(F)F)ccc2=O)cc1	3	-2	0	3	-7
